Results: ChEMBL document CHEMBL4414567, “α-Pyrone and Sterol Constituents of Penicillium aurantiacobrunneum, a Fungal Associate of the Lichen Niebla homalea” (J Nat Prod, 2019)

Assays:
Format in all cases: functional, cell-based
[1] = test system: MCF7; test: Antiproliferative activity against human MCF7 cells measured after 72 hrs by sulforhodamine B assay; conditions: MCF7, 72 h
Outline: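 SRB assay. MCF-7 cells grown in RPMI-1640 with L-glutamine, 10% FBS and 1% antibiotic-antimycotic, at 37 °C in 95% air/5% CO2, and subcultured at 80–90% confluence. Seeded at 6000 cells per mL in 96-well plates, exposed for 72 h at 37 °C, then read by sulforhodamine B staining. Three independent experiments, each in triplicate.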

[2] = test system: A2780; test: Antiproliferative activity against human A2780 cells measured after 72 hrs by sulforhodamine B assay; conditions: A2780, 72 h
Outline: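 A2780 cells grown in RPMI-1640 with L-glutamine, 10% FBS and 1% antibiotic-antimycotic, 37 °C, 5% CO2, subcultured at 80–90% confluence; seeded at 25000 cells per mL in 96-well plates; compound exposure 72 h at 37 °C; sulforhodamine B read-out; three independent experiments, each in triplicate.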

[3] = test system: HT-29; test: Antiproliferative activity against human HT-29 cells measured after 72 hrs by sulforhodamine B assay; conditions: HT-29, 72 h
Outline: (§1)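 SRB antiproliferation assay: cells seeded at 100,000 cells per mL in 96-well plates, incubated with compound 72 h at 37 °C in 95% air/5% CO2; sulforhodamine B staining read-out; three independent experiments, each in triplicate.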

[4] = test system: HeLa; test: Antiproliferative activity against human HeLa cells measured after 72 hrs by sulforhodamine B assay; outline: as §1
[5] = test system: DU-145; test: Antiproliferative activity against human DU145 cells measured after 72 hrs by sulforhodamine B assay; conditions: DU-145, 72 h; outline: as §1

Row | IC50 [1] [µM] | IC50 [2] [µM] | IC50 [3] [µM] | IC50 [4] [µM] | IC50 [5] [µM] | Compound
1 | > 10 | > 10 | > 10 | > 10 | > 10 | C=C(CC[C@@]1(C)O[C@H]2O[C@H]3C[C@H]1[C@]21CC[C@@H]2[C@@]4(C)CC[C@H](O)C[C@@H]4C[C@H](O)[C@@]2(O)[C@H]31)C(C)C
2 | > 10 | > 10 | 9.8 | > 10 | > 10 | C=C(CC[C@]1(C)O[C@@H]2O[C@@]34[C@H](O)C[C@H]5C[C@@H](O)CC[C@]5(C)[C@H]3CC[C@]23[C@H]4[C@H](O)C[C@@H]31)C(C)C
3 |  | 0.018 |  |  | 0.001 | CC(=O)O[C@H]1C(=O)[C@@]2(C)[C@H]([C@H](OC(=O)c3ccccc3)[C@]3(O)C[C@H](OC(=O)[C@H](O)[C@@H](NC(=O)c4ccccc4)c4ccccc4)C(C)=C1C3(C)C)[C@]1(OC(C)=O)CO[C@@H]1C[C@@H]2O [PACLITAXEL]

Row | Compound | IC50 [1] [µM] | IC50 [2] [µM] | IC50 [3] [µM] | IC50 [4] [µM] | IC50 [5] [µM]
4 | COc1cc(=O)oc(/C=C/C=C/C=C/C(C)=C/[C@]2(C)O[C@H](C)[C@](C)(O)[C@@H]2O)c1C | 4.2 to 6 | 5.7 to 8.2 | > 10 | > 10 | > 10
